Laboratory results taken from ChEMBL document CHEMBL1146767, “New highly selective inhibitors of class II fructose-1,6-bisphosphate aldolases” (Bioorg Med Chem Lett, 2004).

Legend:
[1] = In vitro binding affinity towards FBP aldolase from yeast; design: species or system Saccharomyces cerevisiae
Summary of the method: (§1)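 Yeast aldolase was partly purified after French-press cell disruption (specific activity 5.5 U/mg). DHAP from FBP cleavage was coupled to glycerophosphate dehydrogenase (300-fold excess), with NADH loss monitored at 340 nm. Buffer was 0.1 M glycylglycine, pH 7.4, with 0.01 M 2-mercaptoethanol. FBP served as substrate.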

[2] = In vitro binding towards FBP aldolase from rabbit; design: species or system Oryctolagus cuniculus
Summary of the method: (§2)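 Rabbit muscle class I aldolase was assayed in 0.1 M triethanolamine–HCl, pH 7.6, with 1 mM EDTA. DHAP released from FBP was measured through a coupled reaction with a 300-fold excess of glycerophosphate dehydrogenase, following NADH consumption spectrophotometrically at 340 nm.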

Oryctolagus cuniculus [3] = species on record: Oryctolagus cuniculus; experiment: Selectivity (Ki rabbit /Ki yeast) of inhibitors for class II versus class I FBP aldolase
[4] = (§3) In vitro binding affinity towards FBP aldolase from Bacillus subtilis
Summary of the method: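 Class II aldolase from Bacillus subtilis with FBP as substrate. DHAP formed was measured at 340 nm as NADH consumption, coupled to a 300-fold excess of glycerophosphate dehydrogenase. Medium was 0.1 M glycylglycine buffer pH 7.4, without 2-mercaptoethanol.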

[5] = In vitro binding affinity towards FBP aldolase from rabbit; design: species or system Oryctolagus cuniculus
Summary of the method: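 Rabbit muscle class I aldolase, FBP substrate. Cleavage product DHAP was followed spectrophotometrically at 340 nm through NADH consumption, using a 300-fold excess of glycerophosphate dehydrogenase as coupling enzyme. Medium was 0.1 M triethanolamine–HCl pH 7.6 with 1 mM EDTA.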

Oryctolagus cuniculus [6] = species on record: Oryctolagus cuniculus; experiment: Selectivity (Ki rabbit /Ki B:subtilis) of inhibitors for class II versus class I FBP aldolase
Bacillus subtilis = experiment: Enzymatic kinetics (Km) constant towards FBP aldolase from Bacillus subtilis
Summary of the method: (§4)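 B. subtilis class II aldolase. FBP cleavage was followed by reducing the DHAP formed with a 300-fold excess of glycerophosphate dehydrogenase and reading NADH consumption at 340 nm. Medium was 0.1 M glycylglycine buffer, pH 7.4, without 2-mercaptoethanol. Inhibition was analysed with FBP as substrate.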

Saccharomyces cerevisiae = experiment: Enzymatic kinetics (Km) constant towards FBP aldolase from yeast; summary of the method: as §1
Oryctolagus cuniculus [7] = species on record: Oryctolagus cuniculus; experiment: Enzymatic kinetics (Km) constant towards FBP aldolase from rabbit; summary of the method: as §2
[8] = as §3; summary of the method: as §4; remark: listed apart in the source

Ki [1] [µM] | Ki [2] [µM] | Selectivity (Oryctolagus cuniculus [3]) | Km (Bacillus subtilis) [µM] | Km (Saccharomyces cerevisiae) [µM] | Km (Oryctolagus cuniculus [7]) [µM] | Ki [8] [µM] | SMILES | Ki [4] [µM] | Ki [5] [µM] | Selectivity (Oryctolagus cuniculus [6])
0.01 | 1 | 100 |  |  |  |  | O=C(COP(=O)(O)O)NO [PHOSPHOGLYCOLOHYDROXAMATE] |  |  | 
 |  |  | 2000 | 450 | 55 |  | O=P(O)(O)OC[C@H]1O[C@](O)(COP(=O)(O)O)[C@@H](O)[C@@H]1O |  |  | 
2.3 |  | > 435 |  |  |  | 3.3 | N/C(COP(=O)(O)O)=N/O |  | > 1000 | > 303

SMILES | Ki [1] [µM] | Ki [2] [µM] | Selectivity (Oryctolagus cuniculus [3]) | Km (Bacillus subtilis) [µM] | Km (Saccharomyces cerevisiae) [µM] | Km (Oryctolagus cuniculus [7]) [µM] | Ki [8] [µM] | Ki [4] [µM] | Ki [5] [µM] | Selectivity (Oryctolagus cuniculus [6])
NNC(=O)COP(=O)(O)O [PHOSPHORIC ACID MONOHYDRAZINOCARBONYLMETHYL ESTER] | 0.34 |  | 1090 |  |  |  |  | 670 | 370 | 552
